# In ChEMBL document CHEMBL3259637, “Synthesis and antiproliferative effect of novel 4-thiazolidinone-, pyridine- and piperazine-based conjugates on human leukemic cells” (Eur J Med Chem, 2014):
# The source made the active and inactive calls. The calls are words filed in the database; no cut-off is given here.
# Key:
# [1] = test system: K562; assay: Antiproliferative activity against human K562 cells after 48 to 72 hrs by trypan blue dye exclusion assay and MTT assay; type: functional, cell-based
# [2] = Antiproliferative activity against human NALM6 cells after 48 to 72 hrs by trypan blue dye exclusion assay and MTT assay; type: functional, cell-based; settings: NALM-6
# [3] = test system: Jurkat; assay: Antiproliferative activity against human Jurkat cells after 48 to 72 hrs by trypan blue dye exclusion assay and MTT assay; type: functional, cell-based
# [4] = Cell cycle arrest in human NALM6 cells assessed as change in cell cycle distribution at 5 to 10 uM after 48 hrs by propidium iodide staining based flow cytometry; type: functional; settings: NALM-6
# Summary of the method: (§1)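 Nalm6 cells (about 0.75 × 10⁵ cells/ml) were treated at 5, 10 and 20 µM for 48 h, with a DMSO vehicle control. Cells were PBS-washed, treated with RNase (50 µg/ml), stained with propidium iodide and analysed by flow cytometry (488 nm excitation, 560/670 emission). At least 10,000 cells per sample; subG1, G1, S and G2/M fractions scored. Two independent experiments.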
# [5] = Cell cycle arrest in human NALM6 cells assessed as accumulation at G2/M phase at 20 uM after 48 hrs by propidium iodide staining based flow cytometry; type: functional; settings: NALM-6; summary of the method: as §1
# [6] = test system: NALM-6; assay: Induction of cell death in human NALM6 cells assessed as mitochondrial membrane potential depolarization after 48 hrs by JC1 staining based flow cytometry; type: functional
# Summary of the method: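 Nalm6 cells were exposed to 5, 10 and 20 µM for 48 h, then loaded with JC-1 (0.5 µM) at 37°C for 30 min and PBS-washed. Flow cytometry used 488 nm excitation, reading emission at 530/630 and 580/610 nm on 10,000 cells. The ratio of red to green fluorescent cells was reported. 2,4-DNP was the positive control and DMSO the vehicle control.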
# [7] = Cell cycle arrest in human NALM6 cells assessed as change in cell cycle distribution after 48 hrs by propidium iodide staining based flow cytometry; type: functional; settings: NALM-6; summary of the method: as §1
# [8] = Cell cycle arrest in human NALM6 cells assessed as accumulation at subG1 phase at 20 uM after 48 hrs by propidium iodide staining based flow cytometry; type: functional; settings: NALM-6; summary of the method: as §1
Compound,IC50 [1] [µM],IC50 [3] [µM],IC50 [2] [µM],Activity [4],Activity [5],Activity [6],Activity [7],Activity [8]
COC(=O)c1ccc(C2SCC(=O)N2c2ccc(N3CCN(Cc4cccc(C)c4)CC3)cn2)c(OC)c1 (stereo not given),> 100,> 100,27.3,–,–,–,–,–
COC(=O)c1ccc(C2SCC(=O)N2c2ccc(N3CCN(S(=O)(=O)c4ccc([N+](=O)[O-])cc4)CC3)cn2)c(OC)c1 (stereo not given),65.2,54,> 100,–,–,–,–,–
COC(=O)c1ccc(C2SCC(=O)N2c2ccc(N3CCN(S(=O)(=O)c4cc(Cl)ccc4Cl)CC3)cn2)c(OC)c1 (stereo not given),> 100,> 100,27.4,–,–,–,–,–
COC(=O)c1ccc(C2SCC(=O)N2c2ccc(N3CCN(S(=O)(=O)c4ccc(F)cc4)CC3)cn2)c(OC)c1 (stereo not given),> 100,78.3,> 100,–,–,–,–,–
COC(=O)c1ccc(C2SCC(=O)N2c2ccc(N3CCN(S(=O)(=O)c4ccccc4)CC3)cn2)c(OC)c1 (stereo not given),65.6,52.9,48.4,–,–,–,–,–
COC(=O)c1ccc(C2SCC(=O)N2c2ccc(N3CCN(Cc4ccc(Cl)c(Cl)c4)CC3)cn2)c(OC)c1 (stereo not given),> 100,61,> 100,–,–,–,–,–
COC(=O)c1ccc(C2SCC(=O)N2c2ccc(N3CCN(S(=O)(=O)c4c(C)cc(C)cc4C)CC3)cn2)c(OC)c1 (stereo not given),53.5,> 100,> 100,–,–,–,–,–

# Stronger by IC50 [3], values ahead:
IC50 [1] [µM],IC50 [3] [µM],Compound,IC50 [2] [µM],Activity [4],Activity [5],Activity [6],Activity [7],Activity [8]
> 100,41,COC(=O)c1ccc(C2SCC(=O)N2c2ccc(N3CCN(Cc4cc(OC)c(OC)c(OC)c4)CC3)cn2)c(OC)c1 (stereo not given),> 100,–,–,–,–,–
54.5,45.2,COC(=O)c1ccc(C2SCC(=O)N2c2ccc(N3CCN(S(=O)(=O)c4ccc(OC)cc4)CC3)cn2)c(OC)c1 (stereo not given),29.4,–,–,–,–,–
68.7,37.4,COC(=O)c1ccc(C2SCC(=O)N2c2ccc(N3CCN(Cc4cccc([N+](=O)[O-])c4)CC3)cn2)c(OC)c1 (stereo not given),> 100,–,–,–,–,–
15.2,19.3,COC(=O)c1ccc(C2SCC(=O)N2c2ccc(N3CCNCC3)cn2)c(OC)c1 (stereo not given),9.71,Active,Active,Dose-dependent effect,Dose-dependent effect,Active
–,0.0045,CC(=O)O[C@H]1C(=O)[C@@]2(C)[C@H]([C@H](OC(=O)c3ccccc3)[C@]3(O)C[C@H](OC(=O)[C@H](O)[C@@H](NC(=O)c4ccccc4)c4ccccc4)C(C)=C1C3(C)C)[C@]1(OC(C)=O)CO[C@@H]1C[C@@H]2O [PACLITAXEL],0.0041,–,–,–,–,–
